Test results published in ChEMBL document CHEMBL3098071, “Synthesis and evaluation of novel azoles as potent antifungal agents” (2014).
In brackets after ≈: the same amount, converted by molar mass.

Assays:
Type in all cases: functional
[1] = tested on: Nannizzia gypsea; assay: Antimicrobial activity against Microsporum gypseum by broth microdilution method
[2] = tested on: Aspergillus fumigatus; assay: Antimicrobial activity against Aspergillus fumigatus by broth microdilution method
[3] = tested on: Trichophyton rubrum; assay: Antimicrobial activity against Trichophyton rubrum by broth microdilution method
[4] = tested on: Nakaseomyces glabratus; assay: Antimicrobial activity against Candida glabrata by broth microdilution method
[5] = tested on: Cryptococcus neoformans; assay: Antimicrobial activity against Cryptococcus neoformans after 72 hrs by broth microdilution method
In short: (§1)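 Broth microdilution in 96-well plates following NCCLS methods. Compounds were dissolved in DMSO, serially diluted in growth medium, inoculated and incubated at 35°C. MIC read at 24 h for Candida albicans and at 72 h for Cryptococcus neoformans. MIC80 is the first well with about 80% less growth than the drug-free well. Values are means of three replicate tests.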

[6] = tested on: Candida parapsilosis; assay: Antimicrobial activity against Candida parapsilosis by broth microdilution method; conditions: Lodderomyces parapsilosis
[7] = tested on: Candida albicans; assay: Antimicrobial activity against Candida albicans SC5314 after 24 hrs by broth microdilution method; conditions: SC5314, 24 h; in short: as §1
[8] = tested on: Candida albicans; assay: Antimicrobial activity against Candida albicans Y0109 after 24 hrs by broth microdilution method; conditions: Y0109, 24 h; in short: as §1
[9] = tested on: Candida albicans; assay: Ratio of voriconazole MIC80 to compound MIC80 for Candida albicans SC5314
[10] = tested on: Candida albicans; assay: Ratio of itraconazole MIC80 to compound MIC80 for Candida albicans SC5314

Compound | MIC80 [1] [µg/mL] | MIC80 [2] [µg/mL] | MIC80 [3] [µg/mL] | MIC80 [4] [µg/mL] | MIC80 [5] [µg/mL] | MIC80 [6] [µg/mL] | MIC80 [7] [µg/mL] | MIC80 [8] [µg/mL] | Ratio [9] | Ratio [10]
CC(=O)N1CCN(c2ccc(OCC3COC(Cn4ccnc4)(c4ccc(Cl)cc4Cl)O3)cc2)CC1 (stereo unspecified) [KETOCONAZOLE] | 2 (≈ 3.76 µM) | 2 (≈ 3.76 µM) | 8 (≈ 15.1 µM) | 8 (≈ 15.1 µM) | 4 (≈ 7.53 µM) | 8 (≈ 15.1 µM) | 4 (≈ 7.53 µM) | 8 (≈ 15.1 µM) |  | 
OC(CN1CCN(CCCSc2nnc(-c3ccc(Br)cc3)o2)CC1)(Cn1cncn1)c1ccc(F)cc1F (stereo unspecified) | 0.25 (≈ 0.403 µM) | > 64 | 0.25 (≈ 0.403 µM) | 0.0156 (≈ 0.0251 µM) | 0.25 (≈ 0.403 µM) | 0.0625 (≈ 0.101 µM) | 0.0625 (≈ 0.101 µM) | 0.0625 (≈ 0.101 µM) |  | 
OC(CN1CCN(CCCSc2nnc(-c3ccccc3)o2)CC1)(Cn1cncn1)c1ccc(F)cc1F (stereo unspecified) | 1 (≈ 1.85 µM) | > 64 | 0.25 (≈ 0.462 µM) | 0.0625 (≈ 0.115 µM) | 0.0625 (≈ 0.115 µM) | 0.0625 (≈ 0.115 µM) | 0.0156 (≈ 0.0288 µM) | 0.0156 (≈ 0.0288 µM) |  | 
OC(CN1CCN(CCCSc2nnc(-c3cccc(Cl)c3)o2)CC1)(Cn1cncn1)c1ccc(F)cc1F (stereo unspecified) | 1 (≈ 1.74 µM) | > 64 | 0.0625 (≈ 0.108 µM) | 0.25 (≈ 0.434 µM) | 0.0625 (≈ 0.108 µM) | 0.25 (≈ 0.434 µM) | 0.0039 (≈ 0.00677 µM) | 0.0039 (≈ 0.00677 µM) | 16 | 64
N#Cc1cccc(-c2nnc(SCCCN3CCN(CC(O)(Cn4cncn4)c4ccc(F)cc4F)CC3)o2)c1 (stereo unspecified) | 1 (≈ 1.76 µM) | > 64 | 0.25 (≈ 0.441 µM) | 0.25 (≈ 0.441 µM) | 0.25 (≈ 0.441 µM) | 0.25 (≈ 0.441 µM) | 0.125 (≈ 0.221 µM) | 0.125 (≈ 0.221 µM) |  | 
OC(CN1CCN(CCCSc2nnc(-c3ccccc3Cl)o2)CC1)(Cn1cncn1)c1ccc(F)cc1F (stereo unspecified) | 4 (≈ 6.94 µM) | > 64 | 0.25 (≈ 0.434 µM) | 0.25 (≈ 0.434 µM) | 0.25 (≈ 0.434 µM) | 0.25 (≈ 0.434 µM) | 0.0039 (≈ 0.00677 µM) | 0.0039 (≈ 0.00677 µM) | 16 | 64
OC(CN1CCN(CCCSc2nnc(-c3ccccc3F)o2)CC1)(Cn1cncn1)c1ccc(F)cc1F (stereo unspecified) | 1 (≈ 1.79 µM) | > 64 | 0.0625 (≈ 0.112 µM) | 0.0625 (≈ 0.112 µM) | 0.0625 (≈ 0.112 µM) | 0.25 (≈ 0.447 µM) | 0.0625 (≈ 0.112 µM) | 0.0156 (≈ 0.0279 µM) |  | 
OC(CN1CCN(CCCSc2nnc(-c3ccc(F)cc3)o2)CC1)(Cn1cncn1)c1ccc(F)cc1F (stereo unspecified) | 4 (≈ 7.15 µM) | > 64 | 0.0625 (≈ 0.112 µM) | 0.25 (≈ 0.447 µM) | 0.25 (≈ 0.447 µM) | 0.25 (≈ 0.447 µM) | 0.0156 (≈ 0.0279 µM) | 0.25 (≈ 0.447 µM) |  | 
OC(CN1CCNCC1)(Cn1cncn1)c1ccc(F)cc1F (stereo unspecified) | 16 (≈ 49.5 µM) | > 64 | 1 (≈ 3.09 µM) | 0.25 (≈ 0.773 µM) | 4 (≈ 12.4 µM) | 2 (≈ 6.19 µM) | 0.5 (≈ 1.55 µM) | 1 (≈ 3.09 µM) |  | 
Cc1ccc(-c2nnc(SCCCN3CCN(CC(O)(Cn4cncn4)c4ccc(F)cc4F)CC3)o2)cc1 (stereo unspecified) | 1 (≈ 1.8 µM) | > 64 | 1 (≈ 1.8 µM) | 0.25 (≈ 0.45 µM) | 1 (≈ 1.8 µM) | 0.025 (≈ 0.045 µM) | 0.25 (≈ 0.45 µM) | 0.125 (≈ 0.225 µM) |  | 
OC(CN1CCN(CCCSc2nnc(-c3ccc(Cl)cc3)o2)CC1)(Cn1cncn1)c1ccc(F)cc1F (stereo unspecified) | 4 (≈ 6.94 µM) | > 64 | 0.25 (≈ 0.434 µM) | 0.0625 (≈ 0.108 µM) | 0.0625 (≈ 0.108 µM) | 0.0625 (≈ 0.108 µM) | 0.0039 (≈ 0.00677 µM) | 0.0625 (≈ 0.108 µM) | 16 | 
Cc1cccc(-c2nnc(SCCCN3CCN(CC(O)(Cn4cncn4)c4ccc(F)cc4F)CC3)o2)c1 (stereo unspecified) | 1 (≈ 1.8 µM) | > 64 | 1 (≈ 1.8 µM) | 1 (≈ 1.8 µM) | 1 (≈ 1.8 µM) | 4 (≈ 7.2 µM) | 0.125 (≈ 0.225 µM) | 0.25 (≈ 0.45 µM) |  | 
OC(CN1CCN(CCCSc2nnc(-c3cccc(F)c3)o2)CC1)(Cn1cncn1)c1ccc(F)cc1F (stereo unspecified) | 1 (≈ 1.79 µM) | > 64 | 0.0625 (≈ 0.112 µM) | 0.0625 (≈ 0.112 µM) | 0.0625 (≈ 0.112 µM) | 0.25 (≈ 0.447 µM) | 0.0039 (≈ 0.00697 µM) | 0.0625 (≈ 0.112 µM) | 16 | 64
